Source: ChEMBL document CHEMBL2380295, “Structure-activity studies on the side chain of a simplified analog of aplysiatoxin (aplog-1) with anti-proliferative activity” (Bioorg Med Chem, 2013)

Experiments:
[1] = Growth inhibition of human HBC4 cells after 48 hrs by sulforhodamine B assay; format: functional; details: HBC4, 48 h
Procedure, shortened: (§1)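 Yamori 39-line human cancer panel, NCI method with modifications. Cells plated in RPMI 1640 plus 5% FBS, attached overnight, then exposed 48 h to compound at 10^-8, 10^-7, 10^-6, 10^-5 and 10^-4 M. Sulforhodamine B staining read at 525 nm; % growth = 100[(T−T0)/(C−T0)] from duplicate-point averages, with T0 the time-zero absorbance. GI50 is the concentration giving 50.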

SNB-75 = assay: Growth inhibition of human SNB75 cells after 48 hrs by sulforhodamine B assay; format: functional; details: SNB-75, 48 h; procedure, shortened: as §1
HCT-116 = assay: Growth inhibition of human HCT116 cells after 48 hrs by sulforhodamine B assay; format: functional; details: HCT-116, 48 h; procedure, shortened: as §1
SF-295 = assay: Growth inhibition of human SF295 cells after 48 hrs by sulforhodamine B assay; format: functional; details: SF-295, 48 h; procedure, shortened: as §1
MKN-74 = assay: Growth inhibition of human MKN74 cells after 48 hrs by sulforhodamine B assay; format: functional; details: MKN-74, 48 h; procedure, shortened: as §1
OVCAR-4 = assay: Growth inhibition of human OVCAR4 cells after 48 hrs by sulforhodamine B assay; format: functional; details: OVCAR-4, 48 h; procedure, shortened: as §1
[2] = Growth inhibition of human RXF631L cells after 48 hrs by sulforhodamine B assay; format: functional; details: RXF 631, 48 h; procedure, shortened: as §1
MCF7 = assay: Growth inhibition of human MCF7 cells after 48 hrs by sulforhodamine B assay; format: functional; details: MCF7, 48 h; procedure, shortened: as §1
SF-268 = assay: Growth inhibition of human SF268 cells after 48 hrs by sulforhodamine B assay; format: functional; details: SF-268, 48 h; procedure, shortened: as §1
NCI-H226 = assay: Growth inhibition of human NCI-H226 cells after 48 hrs by sulforhodamine B assay; format: functional; details: NCI-H226, 48 h; procedure, shortened: as §1
SK-OV-3 = assay: Growth inhibition of human SKOV3 cells after 48 hrs by sulforhodamine B assay; format: functional; details: SK-OV-3, 48 h; procedure, shortened: as §1
NCI-H522 = assay: Growth inhibition of human NCI-H522 cells after 48 hrs by sulforhodamine B assay; format: functional; details: NCI-H522, 48 h; procedure, shortened: as §1
Human gammaherpesvirus 4 [3] = assay: Induction of EBV-early antigen expressed in human Raji cells at 10^-6 M after 48 hrs by immunofluorescence assay relative to control; format: organism-based; details: human gammaherpesvirus 4, raji, 1 µM
Procedure, shortened: (§2)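 Raji B-lymphoblastoid cells (5 × 10^5/mL) in RPMI 1640 with 10% FBS, with 4 mM sodium n-butyrate as synergist and test compound at 10^-7 or 10^-6 M (final DMSO 0.4%). Incubated 48 h at 37 °C under 5% CO2. Smears were stained by indirect immunofluorescence using NPC patient serum and FITC anti-human IgG. At least 500 cells counted; % EA-positive recorded; n = 3, SEM.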

HCT-15 = assay: Growth inhibition of human HCT15 cells after 48 hrs by sulforhodamine B assay; format: functional; details: HCT-15, 48 h; procedure, shortened: as §1
LOX IMVI = assay: Growth inhibition of human LOXIMVI cells after 48 hrs by sulforhodamine B assay; format: functional; procedure, shortened: as §1
[4] = Growth inhibition of human HCC2998 cells after 48 hrs by sulforhodamine B assay; format: functional; details: HCC 2998, 48 h; procedure, shortened: as §1
Human gammaherpesvirus 4 [5] = assay: Induction of EBV-early antigen expressed in human Raji cells at 10^-7 M after 48 hrs by immunofluorescence assay relative to control; format: organism-based; details: human gammaherpesvirus 4, raji, 0.1 µM; procedure, shortened: as §2
MKN-28 = assay: Growth inhibition of human MKN28 cells after 48 hrs by sulforhodamine B assay; format: functional; details: MKN-28, 48 h; procedure, shortened: as §1
MKN-45 = assay: Growth inhibition of human MKN45 cells after 48 hrs by sulforhodamine B assay; format: functional; details: MKN-45, 48 h; procedure, shortened: as §1
HT-29 = assay: Growth inhibition of human HT-29 cells after 48 hrs by sulforhodamine B assay; format: functional; details: HT-29, 48 h; procedure, shortened: as §1
St-4 = assay: Growth inhibition of human St-4 cells after 48 hrs by sulforhodamine B assay; format: functional; details: St-4, 48 h; procedure, shortened: as §1
MDA-MB-231 = assay: Growth inhibition of human MDA-MB-231 cells after 48 hrs by sulforhodamine B assay; format: functional; details: MDA-MB-231, 48 h; procedure, shortened: as §1
PC-3 = assay: Growth inhibition of human PC3 cells after 48 hrs by sulforhodamine B assay; format: functional; details: PC-3, 48 h; procedure, shortened: as §1
DMS-114 = assay: Growth inhibition of human DMS114 cells after 48 hrs by sulforhodamine B assay; format: functional; details: DMS-114, 48 h; procedure, shortened: as §1
NCI-H23 = assay: Growth inhibition of human NCI-H23 cells after 48 hrs by sulforhodamine B assay; format: functional; details: NCI-H23, 48 h; procedure, shortened: as §1
OVCAR-3 = assay: Growth inhibition of human OVCAR3 cells after 48 hrs by sulforhodamine B assay; format: functional; details: OVCAR-3, 48 h; procedure, shortened: as §1
DU-145 = assay: Growth inhibition of human DU145 cells after 48 hrs by sulforhodamine B assay; format: functional; details: DU-145, 48 h; procedure, shortened: as §1
[6] = Growth inhibition of human HBC5 cells after 48 hrs by sulforhodamine B assay; format: functional; details: HBC5, 48 h; procedure, shortened: as §1
DMS-273 = assay: Growth inhibition of human DMS273 cells after 48 hrs by sulforhodamine B assay; format: functional; details: DMS-273, 48 h; procedure, shortened: as §1
U-251 = assay: Growth inhibition of human U251 cells after 48 hrs by sulforhodamine B assay; format: functional; details: U-251, 48 h; procedure, shortened: as §1
NCI-H460 = assay: Growth inhibition of human NCI-H460 cells after 48 hrs by sulforhodamine B assay; format: functional; details: NCI-H460, 48 h; procedure, shortened: as §1
ACHN = assay: Growth inhibition of human ACHN cells after 48 hrs by sulforhodamine B assay; format: functional; procedure, shortened: as §1
[7] = Growth inhibition of human BSY1 cells after 48 hrs by sulforhodamine B assay; format: functional; details: BSY-1, 48 h; procedure, shortened: as §1
SF-539 = assay: Growth inhibition of human SF539 cells after 48 hrs by sulforhodamine B assay; format: functional; details: SF-539, 48 h; procedure, shortened: as §1
[8] = target: T1, Protein kinase C delta type (Homo sapiens, UniProt Q05655); assay: Inhibition of [3H]PDBu binding to PKCdelta-C1A domain peptide (unknown origin)
T1 sequence (Q05655 whole entry, the tested form may be a part): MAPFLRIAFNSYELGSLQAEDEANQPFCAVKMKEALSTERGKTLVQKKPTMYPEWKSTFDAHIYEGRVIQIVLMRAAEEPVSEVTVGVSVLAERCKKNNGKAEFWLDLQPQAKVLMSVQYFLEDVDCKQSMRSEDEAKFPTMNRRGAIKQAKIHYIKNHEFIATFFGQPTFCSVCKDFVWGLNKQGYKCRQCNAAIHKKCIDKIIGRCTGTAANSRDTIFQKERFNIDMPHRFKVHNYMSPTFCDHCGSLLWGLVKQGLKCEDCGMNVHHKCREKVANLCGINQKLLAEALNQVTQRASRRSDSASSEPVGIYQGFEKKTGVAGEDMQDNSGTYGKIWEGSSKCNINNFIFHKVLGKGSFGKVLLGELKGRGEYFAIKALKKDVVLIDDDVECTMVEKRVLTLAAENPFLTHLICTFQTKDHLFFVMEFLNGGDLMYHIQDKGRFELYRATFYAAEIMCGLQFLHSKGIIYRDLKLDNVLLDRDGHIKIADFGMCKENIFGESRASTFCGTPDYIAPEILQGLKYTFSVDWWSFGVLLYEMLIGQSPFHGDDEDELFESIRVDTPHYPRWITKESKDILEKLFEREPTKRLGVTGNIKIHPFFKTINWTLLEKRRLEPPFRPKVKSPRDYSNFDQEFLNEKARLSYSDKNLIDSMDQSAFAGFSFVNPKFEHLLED
Procedure, shortened: (§3)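 Competitive [3H]PDBu binding used 14 or 40 nM PKCδ C1 peptide and 20 nM [3H]PDBu (19.6 Ci/mmol), in 50 mM Tris-maleate (pH 7.4 at 4 °C) with 50 µg/mL phosphatidylserine, 3 mg/mL bovine γ-globulin and varied inhibitor concentrations. IC50 was taken as 50% inhibition of specific binding. Ki was derived by the Sharkey–Blumberg method.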

[9] = Cytotoxicity against human Raji cells assessed as cell viability at 10^-7 M; format: cell-based; details: read-out: Activity
KM12 = assay: Growth inhibition of human KM12 cells after 48 hrs by sulforhodamine B assay; format: functional; details: KM12, 48 h; procedure, shortened: as §1
[10] = Growth inhibition of human MKN1 cells after 48 hrs by sulforhodamine B assay; format: functional; details: MKN-1, 48 h; procedure, shortened: as §1
[11] = Cytotoxicity against human Raji cells assessed as cell viability at 10^-6 M; format: cell-based; details: read-out: Activity
OVCAR-5 = assay: Growth inhibition of human OVCAR5 cells after 48 hrs by sulforhodamine B assay; format: functional; details: OVCAR-5, 48 h; procedure, shortened: as §1
OVCAR-8 = assay: Growth inhibition of human OVCAR8 cells after 48 hrs by sulforhodamine B assay; format: functional; details: OVCAR-8, 48 h; procedure, shortened: as §1
[12] = target: T1, Protein kinase C delta type; assay: Inhibition of [3H]PDBu binding to PKCdelta-C1B domain peptide (unknown origin); procedure, shortened: as §3
A549 = assay: Growth inhibition of human A549 cells after 48 hrs by sulforhodamine B assay; format: functional; details: A549, 48 h; procedure, shortened: as §1
MKN-7 = assay: Growth inhibition of human MKN7 cells after 48 hrs by sulforhodamine B assay; format: functional; details: MKN-7, 48 h; procedure, shortened: as §1
[13] = Octanol-water partition coefficient, log P of the compound by HPLC analysis; format: physicochemical
Procedure, shortened: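 log P was estimated from HPLC retention, with column dead time measured using unretained formamide.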

SNB-78 = assay: Growth inhibition of human SNB78 cells after 48 hrs by sulforhodamine B assay; format: functional; details: SNB-78, 48 h; procedure, shortened: as §1

CC1(C)CC[C@@H]2CC(=O)O[C@@H](CO)CC(=O)O[C@@H]3C[C@@H](CCCCc4c(Br)cc(Br)c(O)c4Br)O[C@@]1(C3)O2
GI50 [1]: 0.871 µM
GI50 (SNB-75): 26.3 µM
GI50 (HCT-116): 17.8 µM
GI50 (SF-295): 13.2 µM
GI50 (MKN-74): 21.9 µM
GI50 (OVCAR-4): 20.9 µM
GI50 [2]: 21.9 µM
GI50 (MCF7): 19.5 µM
GI50 (SF-268): 20.9 µM
GI50 (NCI-H226): 16.2 µM
GI50 (SK-OV-3): 32.4 µM
GI50 (NCI-H522): 20.4 µM
Activity (Human gammaherpesvirus 4 [3]): 1.9%
GI50 (HCT-15): 18.2 µM
GI50 (LOX IMVI): 11.7 µM
GI50 [4]: 7.59 µM
Activity (Human gammaherpesvirus 4 [5]): 1.9%
GI50 (MKN-28): 18.2 µM
GI50 (MKN-45): 11.5 µM
GI50 (HT-29): 16.6 µM
GI50 (St-4): 3.09 µM
GI50 (MDA-MB-231): 12 µM
GI50 (PC-3): 13.2 µM
GI50 (DMS-114): 25.7 µM
GI50 (NCI-H23): 14.1 µM
GI50 (OVCAR-3): 15.5 µM
GI50 (DU-145): 17 µM
GI50 [6]: 22.9 µM
GI50 (DMS-273): 18.2 µM
GI50 (U-251): 16.2 µM
GI50 (NCI-H460): 3.24 µM
GI50 (ACHN): 16.2 µM
GI50 [7]: 21.4 µM
GI50 (SF-539): 13.5 µM
Ki [8]: 0.079 µM
viability at 0.1 µM [9]: 40%
GI50 (KM12): 16.6 µM
GI50 [10]: 14.8 µM
viability at 1 µM [11]: 40%
GI50 (OVCAR-5): 18.6 µM
GI50 (OVCAR-8): 17.4 µM
Ki [12]: 0.0069 µM
GI50 (A549): 12.6 µM
GI50 (MKN-7): 20.9 µM
logP [13]: 5.5
GI50 (SNB-78): 47.9 µM

CC(=O)Nc1ccc(CCCC[C@@H]2C[C@@H]3C[C@@]4(O[C@H](CCC4(C)C)CC(=O)O[C@@H](CO)CC(=O)O3)O2)cc1O
GI50 [1]: 2.45 µM
GI50 (SNB-75): 41.7 µM
GI50 (HCT-116): 31.6 µM
GI50 (SF-295): 13.2 µM
GI50 (MKN-74): 33.1 µM
GI50 (OVCAR-4): 37.2 µM
GI50 [2]: 28.8 µM
GI50 (MCF7): 40.7 µM
GI50 (SF-268): 43.7 µM
GI50 (NCI-H226): 26.9 µM
GI50 (SK-OV-3): 34.7 µM
GI50 (NCI-H522): 25.7 µM
Activity (Human gammaherpesvirus 4 [3]): 2.4%
GI50 (HCT-15): 33.9 µM
GI50 (LOX IMVI): 12.9 µM
GI50 [4]: 13.8 µM
Activity (Human gammaherpesvirus 4 [5]): 2.4%
GI50 (MKN-28): 2.57 µM
GI50 (MKN-45): 28.8 µM
GI50 (HT-29): 19.5 µM
GI50 (St-4): 2.14 µM
GI50 (MDA-MB-231): 16.6 µM
GI50 (PC-3): 20.9 µM
GI50 (DMS-114): 20.9 µM
GI50 (NCI-H23): 33.9 µM
GI50 (OVCAR-3): 23.4 µM
GI50 (DU-145): 29.5 µM
GI50 [6]: 46.8 µM
GI50 (DMS-273): 0.933 µM
GI50 (U-251): 26.9 µM
GI50 (NCI-H460): 20.4 µM
GI50 (ACHN): 26.3 µM
GI50 [7]: 26.3 µM
GI50 (SF-539): 30.2 µM
Ki [8]: 0.29 µM
viability at 0.1 µM [9]: 60%
GI50 (KM12): 31.6 µM
GI50 [10]: 34.7 µM
viability at 1 µM [11]: 60%
GI50 (OVCAR-5): 20.4 µM
GI50 (OVCAR-8): 44.7 µM
Ki [12]: 0.036 µM
GI50 (A549): 15.1 µM
GI50 (MKN-7): 30.2 µM
logP [13]: 2.7
GI50 (SNB-78): 51.3 µM
